Measured values taken from ChEMBL document CHEMBL1130326, “Anti-Helicobacter pylori agents. 1. 2-(Alkylguanidino)-4-furylthiazoles and related compounds” (1997).
Values after ≈ are worked out from the molar mass of the structure shown.

Experiments:
Cavia porcellus = organism: Cavia porcellus; experiment: inhibition of the histamine stimulated […] response in the isolated guinea pig right atrium at 1x 10 e-6 g/mL; assay type: functional, Cardiac atrium
Summary of the method: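 Isolated atrium; beating rate and contraction amplitude recorded via transducer and polygraph. Histamine hydrochloride 1 × 10^-6 g/mL added to bath and rate increase measured. Percent inhibition from histamine-induced rate increases before versus 30 min after compound.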

Helicobacter pylori [1] = experiment: Evaluated for antimicrobial activity against Helicobacter pylori; assay type: functional
Summary of the method: (§1)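 Agar dilution. Test strain precultured on Brucella agar with 3% horse serum and 2% starch, 37 °C, 3 days. Suspended in buffered saline to McFarland no. 1, diluted 10²-fold, then spotted by multipoint replicator onto Brucella agar plus 7% lysed horse blood carrying serial 2-fold drug dilutions. Incubated 37 °C, 3 days, 10% CO₂. MIC taken as lowest concentration stopping macroscopic colonial growth.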

Rattus norvegicus = experiment: inhibition of histamine stimulated gastric secretion in lumen perfused stomach of anesthetized rats at 1 mg/kg intravenously; assay type: functional; settings: route intravenous
Summary of the method: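 Abdomen opened; gastric lumen perfused with saline throughout. Secretion stimulated by iv histamine infusion, 3 mg/kg/h. Perfusate acid titrated with 25 mM NaOH by autotitrator. n = 2.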

Helicobacter pylori [2] = experiment: minimum inhibitory concentration was determined against Helicobacter pylori. the value in parentheses is range; assay type: functional, organism-based
Summary of the method: as §1, with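 “growth. Mean and range from 10 strains (8001, 8003, 8004, 8007, 8008, 8009, 8011, 9005, FP1530, FP1532).” for “growth.”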

| Compound | Inhibition (Cavia porcellus) [%] | MIC (Helicobacter pylori [1]) [µg/mL] | inhibition in vivo at 1 mg/kg (Rattus norvegicus) [%] | MIC (Helicobacter pylori [2]) [µg/mL] |
| --- | --- | --- | --- | --- |
| C/N=C(\N)Nc1nc(-c2ccc(CNC(C)=O)o2)cs1 | 25 | 12.5 (≈ 42.6 µM) | 24 |  |
| CC/N=C(\N)Nc1nc(-c2ccc(CNC(C)=O)o2)cs1 | 51 | 3.13 (≈ 10.2 µM) | 79 |  |
| BISMUTH SUBCITRATE |  |  |  | 18 |
| CC(=O)NCc1ccc(-c2csc(CN(C)C)n2)o1 | 6 | > 200 | 4 |  |
| CC(=O)NCc1ccc(-c2csc(NC3=NCCN3)n2)o1 | 8 | > 100 | 18 |  |
| CCCC/N=C(\N)Nc1nc(-c2ccc(CNC(C)=O)o2)cs1 | 78 | 0.21 (≈ 0.626 µM) | 45 |  |
| CCC/N=C(\N)Nc1nc(-c2ccc(CNC(C)=O)o2)cs1 | 81 | 1.67 (≈ 5.2 µM) | 97 |  |
| Cc1ncc([N+](=O)[O-])n1CCO [METRONIDAZOLE] |  | 5.4 (≈ 31.6 µM) |  |  |
| CN/C(=N\CCSCc1nc[nH]c1C)NC#N [CIMETIDINE] | 43 | 1130 (≈ 4480 µM) | 53 |  |
| CC(=O)NCc1ccc(-c2csc(/N=C(\N)S)n2)o1 | 0 | > 200 | 11 |  |
| CC(=O)NCc1ccc(-c2csc(N/C(N)=N/C(C)C)n2)o1 | 27 | 2.9 (≈ 9.02 µM) | 32 |  |
| CC(=O)NCc1ccc(-c2nc(N=C(N)N)sc2C)o1 | 10 | 76 (≈ 259 µM) | 3 |  |
| CCCCNC(=O)Nc1nc(-c2ccc(CNC(C)=O)o2)cs1 | 0 | > 100 | 9 |  |
| CCCCCC/N=C(\N)Nc1nc(-c2ccc(CNC(C)=O)o2)cs1 | 79 | 0.11 (≈ 0.303 µM) | 44 |  |
